Source: ChEMBL document CHEMBL1122773 (1984)
Converted amounts (≈) assume the structure as drawn.

Tests used:
Mus musculus [1] = assay: Bioactivity in abscess, in Bacteroides fragilis infected mice following subcutaneous dose of 200 mg/kg after 30 mins of bleeding; type: functional
In short: (§1)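 On day 7 post-infection, groups of five mice were given a single 200 mg/kg subcutaneous dose and killed at set times. Blood was taken by cardiac puncture and abscesses were excised. Activity was measured by standard microbiological assay.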

Staphylococcus aureus [2] = assay: In vitro antibacterial activity against the aerobic Staphylococcus aureus (Strain UC no.6695); type: functional
In short: (§2)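 Broth microdilution in brain/heart infusion broth with twofold drug dilutions. Inoculum was a standardized suspension giving 10⁵ viable cells/mL final. Plates were incubated 20 h at 37 °C. MIC (mcg/mL) = lowest concentration with no visible growth.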

Klebsiella pneumoniae = assay: In vitro antibacterial activity against the aerobic Klebsiella pneumoniae (Strain UC no.58); type: functional; in short: as §2
Staphylococcus aureus [3] = assay: In vitro antibacterial activity against the aerobic Staphylococcus aureus (Strain UC no.6675); type: functional; in short: as §2
Mus musculus [4] = assay: Bioactivity in blood, in Bacteroides fragilis infected mice following subcutaneous dose of 200 mg/kg after 120 mins of bleeding; type: functional; in short: as §1
Clostridium cadaveris = assay: In vitro antibacterial activity against the anaerobic Clostridium cadaveris (Strain UC no.6510); type: functional
In short: (§3)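 Agar dilution with serial twofold drug dilutions in Schaedler broth mixed into molten Wilkens-Chalgren agar. Plates prereduced 3 h under 85% N2/10% H2/5% CO2. Strains grown 48 h on Schaedler agar, suspended to 0.5 McFarland, and 0.001 mL spotted by replicator. All steps done anaerobically. Incubation 48 h at 37 °C. MIC is the least drug inhibiting growth; a faint film or fewer than three colonies scored negative.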

Streptococcus pyogenes = assay: In vitro antibacterial activity against the aerobic Streptococcus pyogenes (Strain UC no.152)
Pseudomonas aeruginosa = assay: In vitro antibacterial activity against the aerobic Pseudomonas aeruginosa (Strain UC no.95); type: functional; in short: as §2
[5] = In vitro antibacterial activity against the aerobic […] III(Strain UC no.3213); type: functional; in short: as §2
[6] = test system: Peptoniphilus asaccharolyticus; assay: In vitro antibacterial activity against the anaerobic Peptoccus aerogenes (Strain UC no.6319); type: functional; in short: as §3
Mus musculus [7] = assay: Bioactivity in abscess, in Bacteroides fragilis infected mice following subcutaneous dose of 200 mg/kg after 360 mins of bleeding; type: functional; in short: as §1
Mus musculus [8] = assay: Bioactivity in abscess, in Bacteroides fragilis infected mice following subcutaneous dose of 200 mg/kg after 45 mins of bleeding; type: functional; in short: as §1
Staphylococcus aureus [9] = assay: In vitro antibacterial activity against the aerobic Staphylococcus aureus (Strain UC no.6694); type: functional; in short: as §2
Mus musculus [10] = assay: Bioactivity in blood, in Bacteroides fragilis infected mice following subcutaneous dose of 200 mg/kg after 150 mins of bleeding; type: functional; in short: as §1
[11] = In vitro antibacterial activity against the aerobic […] (Strain UC no.153); type: functional; in short: as §2
Staphylococcus aureus [12] = assay: In vitro antibacterial activity against the aerobic Staphylococcus aureus (Strain UC no.571); type: functional; in short: as §2
[13] = In vitro antibacterial activity against the aerobic […] (Strain UC no.871); type: functional; in short: as §2
Mus musculus [14] = assay: Bioactivity in abscess, in Bacteroides fragilis infected mice following subcutaneous dose of 200 mg/kg after 90 mins of bleeding; type: functional; in short: as §1
Staphylococcus aureus [15] = assay: In vitro antibacterial activity for minimum inhibition concentration (MIC) required to inhibit growth of Staphylococcus aureus; type: functional
In short: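 Broth microdilution in brain/heart infusion broth, inoculated with a standardized suspension to a final 10^5 viable cells/mL. Incubation 20 h at 37 °C. MIC read as the lowest concentration preventing visible growth.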

Staphylococcus aureus [16] = assay: In vitro antibacterial activity against the aerobic Staphylococcus aureus (Strain UC no.746); type: functional; in short: as §2
Mus musculus [17] = assay: Bioactivity in blood, in Bacteroides fragilis infected mice following subcutaneous dose of 200 mg/kg after 45 mins of bleeding; type: functional; in short: as §1
Mus musculus [18] = assay: Bioactivity in abscess, in Bacteroides fragilis infected mice following subcutaneous dose of 200 mg/kg after 15 mins of bleeding; type: functional; in short: as §1
Proteus vulgaris = assay: In vitro antibacterial activity against the aerobic Proteus vulgaris (Strain UC no.93); type: functional; in short: as §2
[19] = In vitro antibacterial activity against the aerobic […] I(Strain UC no.41); type: functional; in short: as §2
Mus musculus [20] = assay: Bioactivity in blood, in Bacteroides fragilis infected mice following subcutaneous dose of 200 mg/kg after 15 mins of bleeding; type: functional; in short: as §1
Mus musculus [21] = assay: Bioactivity in abscess, in Bacteroides fragilis infected mice following subcutaneous dose of 200 mg/kg after 120 mins of bleeding; type: functional; in short: as §1
[22] = In vitro antibacterial activity against the aerobic Salmonella schottmuelleri (Strain UC no.126); type: functional; in short: as §2
Staphylococcus aureus [23] = assay: In vitro antibacterial activity against the aerobic Staphylococcus aureus (Strain UC no.6691); type: functional; in short: as §2
Mus musculus [24] = assay: Bioactivity in blood, in Bacteroides fragilis infected mice following subcutaneous dose of 200 mg/kg after 90 mins of bleeding; type: functional; in short: as §1
Mus musculus [25] = assay: Bioactivity in blood, in Bacteroides fragilis infected mice following subcutaneous dose of 200 mg/kg after 60 mins of bleeding; type: functional; in short: as §1
Staphylococcus aureus [26] = assay: In vitro antibacterial activity against the aerobic Staphylococcus aureus (Strain UC no.76); type: functional; in short: as §2
Staphylococcus aureus [27] = assay: In vitro antibacterial activity against the aerobic Staphylococcus aureus (Strain UC no.6688); type: functional; in short: as §2
Cutibacterium acnes = assay: In vitro antibacterial activity against the anaerobic Propionibacterium acnes(Strain UC no.6575); type: functional; in short: as §3
Staphylococcus aureus [28] = assay: In vitro antibacterial activity against the aerobic Staphylococcus aureus (Strain UC no.6693); type: functional; in short: as §2
Staphylococcus aureus [29] = assay: In vitro antibacterial activity against the aerobic Staphylococcus aureus (Strain UC no.6689); type: functional; in short: as §2
Mus musculus [30] = assay: Bioactivity in abscess, in Bacteroides fragilis infected mice following subcutaneous dose of 200 mg/kg after 60 mins of bleeding; type: functional; in short: as §1
Mus musculus [31] = assay: Bioactivity in blood, in Bacteroides fragilis infected mice following subcutaneous dose of 200 mg/kg after 360 mins of bleeding; type: functional; in short: as §1
Staphylococcus aureus [32] = assay: In vitro antibacterial activity against the aerobic Staphylococcus aureus (Strain UC no.6686); type: functional; in short: as §2
Staphylococcus aureus [33] = assay: In vitro antibacterial activity against the aerobic Staphylococcus aureus (Strain UC no.6692); type: functional; in short: as §2
Mus musculus [34] = assay: Bioactivity in blood, in Bacteroides fragilis infected mice following subcutaneous dose of 200 mg/kg after 30 mins of bleeding; type: functional; in short: as §1
Clostridium tetani = assay: In vitro antibacterial activity against the anaerobic Clostridium tetani(Strain UC no.6521); type: functional
In short: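 Agar dilution under anaerobic conditions. Serial twofold drug dilutions in Schaedler broth were mixed with molten Wilkins-Chalgren agar. Plates were prereduced 3 h (85% N2, 10% H2, 5% CO2). Strains were grown 48 h on Schaedler agar, suspended to 0.5 McFarland, and 0.001 mL spotted by replicator. Incubation was anaerobic, 37 °C, 48 h.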

Mus musculus [35] = assay: Bioactivity in abscess, in Bacteroides fragilis infected mice following subcutaneous dose of 200 mg/kg after 150 mins of bleeding; type: functional; in short: as §1
Staphylococcus aureus [36] = assay: In vitro antibacterial activity against the aerobic Staphylococcus aureus (Strain UC no.570); type: functional; in short: as §2
Staphylococcus aureus [37] = assay: In vitro antibacterial activity against the aerobic Staphylococcus aureus (Strain UC no.6696); type: functional; in short: as §2
Escherichia coli = assay: In vitro antibacterial activity against the aerobic Escherichia coli (Strain UC no.45); type: functional; in short: as §2

## CC[C@@H]1CCN[C@H](C(=O)N[C@@H]([C@H]2O[C@H](SC)[C@H](O)[C@@H](O)[C@H]2O)[C@H](C)Cl)C1 [PIRLIMYCIN]
Mus musculus [1]
  A: 48 ug (g of abscess)-1
Staphylococcus aureus [2]
  MIC: 0.39 µg/mL (≈ 0.949 µM)
Klebsiella pneumoniae
  MIC: > 25 µg/mL
Staphylococcus aureus [3]
  MIC: 0.39 µg/mL (≈ 0.949 µM)
Mus musculus [4]
  B: 10 ug (g of abscess)-1
Clostridium cadaveris
  MIC: 0.06 µg/mL (≈ 0.146 µM)
Streptococcus pyogenes
  MIC: < 0.012 µg/mL
Pseudomonas aeruginosa
  MIC: > 25 µg/mL
[5]
  MIC: < 0.012 µg/mL
[6]
  MIC: 0.06 µg/mL (≈ 0.146 µM)
Mus musculus [7]
  A: 15 ug (g of abscess)-1
Mus musculus [8]
  A: 32 ug (g of abscess)-1
Staphylococcus aureus [9]
  MIC: > 25 µg/mL
Mus musculus [10]
  B: 8 ug (g of abscess)-1
[11]
  MIC: 0.05 µg/mL (≈ 0.122 µM)
Staphylococcus aureus [12]
  MIC: 0.78 µg/mL (≈ 1.9 µM)
[13]
  MIC: < 0.012 µg/mL
Mus musculus [14]
  A: 31 ug (g of abscess)-1
Staphylococcus aureus [15]
  MIC: 0.1 µg/mL (≈ 0.243 µM)
Staphylococcus aureus [16]
  MIC: 0.05 µg/mL (≈ 0.122 µM)
Mus musculus [17]
  B: 25 ug (g of abscess)-1
Mus musculus [18]
  A: 58 ug (g of abscess)-1
Proteus vulgaris
  MIC: > 25 µg/mL
[19]
  MIC: < 0.012 µg/mL
Mus musculus [20]
  B: 39 ug (g of abscess)-1
Mus musculus [21]
  A: 22 ug (g of abscess)-1
[22]
  MIC: > 25 µg/mL
Staphylococcus aureus [23]
  MIC: 0.2 µg/mL (≈ 0.487 µM)
Mus musculus [24]
  B: 14 ug (g of abscess)-1
Mus musculus [25]
  B: 20 ug (g of abscess)-1
Staphylococcus aureus [26]
  MIC: 0.1 µg/mL (≈ 0.243 µM)
Staphylococcus aureus [27]
  MIC: > 25 µg/mL
Cutibacterium acnes
  MIC: 0.06 µg/mL (≈ 0.146 µM)
Staphylococcus aureus [28]
  MIC: 0.78 µg/mL (≈ 1.9 µM)
Staphylococcus aureus [29]
  MIC: 0.78 µg/mL (≈ 1.9 µM)
Mus musculus [30]
  A: 31 ug (g of abscess)-1
Mus musculus [31]
  B: 4 ug (g of abscess)-1
Staphylococcus aureus [32]
  MIC: 0.2 µg/mL (≈ 0.487 µM)
Staphylococcus aureus [33]
  MIC: > 25 µg/mL
Mus musculus [34]
  B: 43 ug (g of abscess)-1
Clostridium tetani
  MIC: < 0.03 µg/mL
Mus musculus [35]
  A: 19 ug (g of abscess)-1
Staphylococcus aureus [36]
  MIC: 0.39 µg/mL (≈ 0.949 µM)
Staphylococcus aureus [37]
  MIC: 0.39 µg/mL (≈ 0.949 µM)
Escherichia coli
  MIC: > 25 µg/mL
